Published values pooled from the literature.
Each line is one published result; the experiments were not run side by side.

Compound	species	matrix	route	dose	notes	AUC(0-t)
CN1CCN(c2nccc3nc(-c4ccc(F)c(F)c4)[nH]c23)CC1	mouse	blood	intravenous	2 mg/kg		3.58 µM·h
Cc1ccc2cncc(N3CCc4c(cc(Cn5ccnc5)cc4-c4cn(C)nc4C(F)(F)F)C3=O)c2c1	male CD-1 mouse	plasma	oral	10 mg/kg		4420 ng·h/mL
CN1CCN(C2CCN(c3nccc4[nH]c(-c5cc(F)cc(F)c5)nc34)CC2)CC1	mouse	blood	intravenous	2 mg/kg		1.95 µM·h
CS(=O)(=O)CCNCc1ccc(-c2ccc3ncnc(Nc4ccc(OCc5cccc(F)c5)c(Cl)c4)c3c2)o1	nude mouse	plasma	oral	200 mg/kg	single dose	234000 ng·h/mL
C[C@H]1[C@@H](O)O[C@@H]2O[C@@]3(C)CC[C@H]4[C@H](C)CC[C@@H]1[C@@]24OO3	female SCID mouse	plasma	oral	120 mg/kg		1870 ng·h/mL
COc1nc(-c2cc(C)c(N[C@@H](C)c3cc(F)cc(F)c3)nn2)ccc1-n1cnc(C)c1	male CD-1 mouse	plasma	intravenous	1 mg/kg	single dose	1940 ng·h/mL
CC[C@H](C)[C@@H]1NC(=O)[C@@](C)(NC(=O)[C@H](CCCNC(=N)N)NC(=O)[C@H](CC(C)C)NC(=O)[C@@H](NC(=O)[C@H](CCC(N)=O)NC(=O)[C@H](CC(C)C)NC(C)=O)[C@@H](C)O)CCCC=CCCC[C@@](C)(C(=O)N[C@@H](CC(C)C)C(=O)N[C@@H](Cc2ccc3ccccc3c2)C(N)=O)NC(=O)[C@H](CCCNC(=N)N)NC(=O)[C@H](CCC(N)=O)NC1=O	male BALB/c mouse	plasma	subcutaneous	10 mg/kg		140000 ng·h/mL
CCc1cc(OC)c2nccc(N3CCc4c(cc(Cn5ccnc5)cc4-c4cn(C)nc4C(F)(F)F)C3=O)c2c1	male CD-1 mouse	plasma	intravenous	3 mg/kg		3330 ng·h/mL
COc1nc(-c2cc(C)c(N[C@@H](C)c3c(F)cc(F)cc3F)nn2)ccc1-n1cnc(C)c1	male CD-1 mouse	plasma	intravenous	1 mg/kg	single dose	2500 ng·h/mL
Cc1nc(-c2cnc(NC(C)C)n(C)c2=O)ccc1Oc1ccnc(-c2cnn(C)c2)c1	female mouse	plasma	oral	15 mg/kg	single dose	113000 ng·h/mL
C=CC(=O)N1CC2CC(n3nc(-c4ccc(C(=O)Nc5ccccn5)cc4)c4c(N)ncnc43)CC2C1 (centres unmarked)	SCID mouse	plasma	oral	0.2 mg/kg		8.63 ng·h/mL
Cc1c2c(n(-c3ccc(Cl)cc3Cl)c1-c1ccc(OS(=O)(=O)CCC(F)(F)F)cc1)CCN(N1CCCCC1)C2=O	mouse	plasma	oral	6 µmol/kg	single dose	3.6 µM·h
CCOc1ccc(Cc2cc([C@@H]3O[C@H](CO)[C@@H](O)[C@H](O)[C@H]3O)ccc2Cl)cc1	male C57BL/6 mouse	plasma	intravenous	1 mg/kg		680 ng·h/mL
CN1CCN(C(=O)c2cc3c(Nc4ccc(OC(F)(F)F)cc4)ncnc3s2)CC1	male BALB/c mouse	plasma	oral	20 mg/kg		2410 ng·h/mL
CCc1cc(C(=O)NC)c2nccc(N3CCc4c(cc(Cn5ccnc5)cc4-c4cn(C)nc4C(F)(F)F)C3=O)c2c1	male CD-1 mouse	plasma	oral	50 mg/kg		122000 ng·h/mL
CN1CCC[C@H](CN2c3ccccc3Sc3ccccc32)C1.O=C(O)CCC(=O)O	mouse	plasma	oral	64 mg/kg	single dose	8750 ng·h/mL
CC(C)(C)c1cc(NC(=O)Nc2ccc(Oc3ccnc4[nH]c(=O)cnc34)cc2F)n(-c2ccccc2)n1	BALB/c mouse	plasma	intravenous	2 mg/kg		154 µM·h
CNC(=O)c1cc(OC)cc2c(N3CCc4c(cc(Cn5ccnc5)cc4-c4cn(C)nc4C(F)(F)F)C3=O)ccnc12	male CD-1 mouse	plasma	intravenous	3 mg/kg		3300 ng·h/mL
CC(C)OC(=O)c1sc(Nc2ncccn2)nc1-c1cnccn1	male CD-1 mouse	plasma	oral	2.5 mg/kg		54 ng·h/mL
CNCCN(C)c1cc(C#N)cc(CCc2cc(C)cc(N)n2)c1	male BALB/c mouse	plasma	oral	10 mg/kg		162 ng·h/mL
CNC(=O)c1cc(Oc2ccc(NC(=O)Nc3ccc(Cl)c(C(F)(F)F)c3)c(F)c2)ccn1	male mouse	plasma	oral	10 mg/kg	single dose	18000 ng·h/mL
CN1CCC(N2CCN(c3nccc4[nH]c(-c5ccc(F)c(F)c5)nc34)CC2)CC1	mouse	blood	intravenous	2 mg/kg		6.77 µM·h
COc1ccc2nccc(N3CCc4c(cc(Cn5ccnc5)cc4-c4cn(C)nc4C(F)(F)F)C3=O)c2c1	male CD-1 mouse	plasma	oral	50 mg/kg		33800 ng·h/mL
Cn1ccnc1N1CCN(CC2CCN(c3nccc4[nH]c(-c5cc(F)cc(F)c5)nc34)CC2)CC1	mouse	blood	intravenous	2 mg/kg		7.88 µM·h
Cc1c(C(=O)NN2CCCCC2)nn(-c2ccc(Cl)cc2Cl)c1-c1ccc(Cl)cc1	mouse	plasma	oral	20 µmol/kg	single dose	9 µM·h
COc1ccc(C(O)COc2ccc(-c3csc(-c4ccc(OCC(O)c5ccc(OC)c(OC)c5)cc4)n3)cc2)cc1OC (centres unmarked)	C57BL/6 mouse	plasma	oral	10 mg/kg		10000 ng·h/mL
CSc1cc(Oc2ccnc3[nH]c(=O)cnc23)ccc1NC(=O)Nc1cc(C(C)(C)C)nn1-c1ccccc1	BALB/c mouse	plasma	intravenous	2 mg/kg		95 µM·h
COc1cc(OC)c2nccc(N3CCc4c(cc(Cn5ccnc5)cc4-c4cn(C)nc4C(F)(F)F)C3=O)c2c1	male CD-1 mouse	plasma	intravenous	3 mg/kg		803 ng·h/mL
O=S(=O)(c1ccc(-c2ccc3nccc(Nc4ccncn4)c3c2)cc1)N1CCOCC1	female BALB/c mouse	plasma	intraperitoneal	10 mg/kg		9510 ng·h/mL
